In ChEMBL document CHEMBL4052823, “Extra Sugar on Vancomycin: New Analogues for Combating Multidrug-Resistant Staphylococcus aureus and Vancomycin-Resistant Enterococci” (J Med Chem, 2018):
In brackets after ≈: the same amount, converted by molar mass. Activity calls are given as the source filed them. No cut-off for these calls is given here.

Key:
Staphylococcus aureus [1] = test: Antibacterial activity against healthcare-associated methicillin-resistant/vancomycin-intermediate Staphylococcus aureus Mu50 infected in BALB/c mouse assessed as decrease in liver CFU levels at 7 mg/kg, ip administered twice in 24 hrs interval measured after 5 days; assay type: functional, organism-based
Outline: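 Female BALB/c mice, 6−8 weeks old, were anesthetized with pentobarbital and infected retro-orbitally with ~3.8 × 10^8 CFU of exponential-phase Mu50, 12 per group. Treatment started 1 h post-infection: 7 mg/kg ip in sterile water, two doses 24 h apart. At day 5 mice were euthanized and liver homogenates plated on TSA for CFU counts. Groups were compared by two-tailed Mann−Whitney test.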

[2] = Clearance in CD1 mouse at 5 mg/kg, iv; assay type: ADME, organism-based; details: in vivo
Outline: (§1)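 Fasted male CD-1 mice (18−22 g), 5 mg/kg single dose into the tail vein, 6 per group. Blood sampled at 0.25, 0.75, 2, 4, 8 and 24 h and analysed by UPLC-MS/MS. T1/2, AUClast, AUCINF_obs, CL_obs, MRTINF_obs and VSS_obs were calculated for each animal from its time−concentration curve.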

Enterococcus faecium [3] = test: Antibacterial activity against glycopeptide-resistant Enterococcus faecium Efm-HS-vb01 vanB after 24 hrs by broth microdilution method; assay type: functional; details: Efm-HS-vb01, 24 h
Outline: (§2)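 Broth microdilution in cation-adjusted Mueller-Hinton II broth. DMSO stocks were diluted in broth and twofold serially from 128 to 0.0625 μg/mL or lower. Each well was inoculated with ~10^5 CFU of exponential-phase bacteria and incubated at 37 °C for 24 h. MIC was the lowest concentration giving complete growth inhibition, read per CLSI. Growth controls contained broth plus DMSO.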

Enterococcus faecium [4] = test: Antibacterial activity against glycopeptide-resistant Enterococcus faecium Efm-HS-06188 vanA after 24 hrs by broth microdilution method; assay type: functional; details: Efm-HS-06188, 24 h; outline: as §2
[5] = AUC (infinity) in CD1 mouse at 5 mg/kg, iv; assay type: ADME, organism-based; parameters: dose 5 mg/kg, route intravenous, time infinity; details: in vivo; outline: as §1
Enterococcus faecium [6] = test: Antibacterial activity against glycopeptide-resistant Enterococcus faecium Efm-HS-08257 vanM after 24 hrs by broth microdilution method; assay type: functional; details: Efm-HS-08257, 24 h; outline: as §2
Enterococcus faecium [7] = test: Antibacterial activity against glycopeptide-resistant Enterococcus faecium Efm-HS-0649 vanA after 24 hrs by broth microdilution method; assay type: functional; details: Efm-HS-0649, 24 h; outline: as §2
Blood = test: Drug uptake in CD1 mouse blood at 5 mg/kg, iv; assay type: ADME, organism-based; details: in vivo; outline: as §1
Staphylococcus aureus [8] = test: Potency index, ratio of telavancin MIC90 to test compound MIC90 for vancomycin/methicillin-susceptible Staphylococcus aureus Newman […]; assay type: functional
[9] = MRT (infinity) in CD1 mouse at 5 mg/kg, iv; assay type: ADME, organism-based; details: in vivo; outline: as §1
[10] = AUClast in CD1 mouse at 5 mg/kg, iv; assay type: ADME, organism-based; parameters: dose 5 mg/kg, route intravenous, time 0 - last; details: in vivo; outline: as §1
[11] = Half life in CD1 mouse at 5 mg/kg, iv; assay type: ADME, organism-based; details: in vivo; outline: as §1
Staphylococcus aureus [12] = test: Antibacterial activity against healthcare-associated methicillin-resistant/vancomycin-intermediate Staphylococcus aureus Mu50 after 24 hrs by broth microdilution method; assay type: functional; details: Mu50, 24 h; outline: as §2
Enterococcus faecium [13] = test: Antibacterial activity against glycopeptide-resistant Enterococcus faecium Efm-HS-0847 vanM after 24 hrs by broth microdilution method; assay type: functional; details: Efm-HS-0847, 24 h; outline: as §2
Staphylococcus aureus [14] = test: Antibacterial activity against vancomycin/methicillin-susceptible Staphylococcus aureus Newman […] after 24 hrs by broth microdilution method; assay type: functional
Outline: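 Broth microdilution in cation-adjusted Mueller-Hinton II broth. […] Each well received ~10^5 CFU of exponential-phase bacteria and was incubated at 37 °C for 24 h. MIC was taken as the lowest concentration giving complete growth inhibition, interpreted per CLSI.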

[15] = Volume of distribution at steady state in CD1 mouse at 5 mg/kg, iv; assay type: ADME, organism-based; details: in vivo, read-out: Vdss
Outline: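 Fasted male CD-1 mice (18−22 g), 5 mg/kg single dose into the tail vein, 6 per group. T1/2, AUClast, AUCINF_obs, CL_obs, MRTINF_obs and VSS_obs were calculated for each animal from its time−concentration curve.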

Staphylococcus aureus [16] = test: Antibacterial activity against methicillin-resistant Staphylococcus aureus USA300 LAC infected in BALB/c mouse assessed as mouse survival rate at 7 mg/kg, ip administered as single dose measured after 10 days relative to control; assay type: functional; details: for survival at 7 mg/kg: 240 h
Outline: (§3)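 Female BALB/c mice, 6−8 weeks old, were anesthetized with pentobarbital and infected retro-orbitally with ~2.35 × 10^8 CFU of exponential-phase USA300 LAC, 15 per group. A single 7 mg/kg ip dose was given 1 h after infection. Deaths were recorded daily to build survival curves.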

L02 = test: Cytotoxicity against human HL7702 cells assessed as decrease in cell viability at 10 to 100 uM after 72 hrs by CCK8 assay; assay type: cell-based; details: l02, 72 h
Outline: (§4)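 HK-2 and HL-7702 cells were seeded at ~5000 cells/well, incubated overnight, then exposed to compound at final 10, 50 and 100 μM for 72 h. CCK-8 was added for 1.5 h at 37 °C and OD450 read. Viability was OD treated / OD untreated × 100, with triplicates.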

HK-2 = test: Cytotoxicity against human HK2 cells assessed as decrease in cell viability at 10 to 100 uM after 72 hrs by CCK8 assay; assay type: cell-based; details: hk-2, 72 h; outline: as §4
Staphylococcus aureus [17] = test: Antibacterial activity against methicillin-resistant Staphylococcus aureus USA300 LAC infected in BALB/c mouse assessed as increase in mouse survival rate at 7 mg/kg, ip administered as single dose after 10 days relative to control; assay type: functional, organism-based; outline: as §3

Structure (SMILES) | Activity (Staphylococcus aureus [1]) | clearance [2] [mL/min/kg] | MIC (Enterococcus faecium [3]) [µg/mL] | MIC (Enterococcus faecium [4]) [µg/mL] | MIC (Enterococcus faecium [6]) [µg/mL] | MIC (Enterococcus faecium [7]) [µg/mL] | MIC90 (Staphylococcus aureus [12]) [µg/mL] | MIC (Enterococcus faecium [13]) [µg/mL] | MIC90 (Staphylococcus aureus [14]) [µg/mL] | Vd [15] [L/kg] | Activity (L02) | Activity (HK-2) | also measured
CN[C@H](CC(C)C)C(=O)N[C@H]1C(=O)N[C@@H](CC(N)=O)C(=O)N[C@H]2C(=O)N[C@H]3C(=O)N[C@H](C(=O)N[C@H](C(=O)O)c4cc(O)c(CN[C@H]5C(O)O[C@H](CO)[C@H](O)[C@@H]5O)c(O)c4-c4cc3ccc4O)[C@H](O)c3ccc(c(Cl)c3)Oc3cc2cc(c3O[C@@H]2O[C@H](CO)[C@@H](O)[C@H](O)[C@H]2O[C@H]2C[C@](C)(NCc3ccc(-c4ccc(Cl)cc4)cc3)[C@H](O)[C@H](C)O2)Oc2ccc(cc2Cl)[C@H]1O (some centres undefined) | Active | 7 | 0.25 (≈ 0.136 µM) | 2 (≈ 1.09 µM) | 4 (≈ 2.17 µM) | 2 (≈ 1.09 µM) | 0.12 (≈ 0.0652 µM) | 8 (≈ 4.35 µM) | 0.03 (≈ 0.0163 µM) | 1.75 |  |  | AUC(0-inf) [5]: 12200 ng·h/mL; Drug uptake (Blood): > 1 µg/mL; Ratio (Staphylococcus aureus [8]): 8 - 16; MRT inf [9]: 4.18 h; AUC(0-t) [10]: 12100 ng·h/mL; half-life [11]: 229 min; survival at 7 mg/kg (Staphylococcus aureus [16]): 93.3%
CCCCCCCCCCNCCN[C@@]1(C)C[C@H](O[C@H]2[C@H](Oc3c4cc5cc3Oc3ccc(cc3Cl)[C@@H](O)[C@@H](NC(=O)[C@@H](CC(C)C)NC)C(=O)N[C@@H](CC(N)=O)C(=O)N[C@H]5C(=O)N[C@H]3C(=O)N[C@H](C(=O)N[C@H](C(=O)O)c5cc(O)c(CNCP(=O)(O)O)c(O)c5-c5cc3ccc5O)[C@H](O)c3ccc(c(Cl)c3)O4)O[C@H](CO)[C@@H](O)[C@@H]2O)O[C@@H](C)[C@H]1O [TELAVANCIN] | Active | 5.1 | 1 (≈ 0.57 µM) | 8 (≈ 4.56 µM) | 0.12 (≈ 0.0684 µM) | 4 (≈ 2.28 µM) | 1 (≈ 0.57 µM) | 4 (≈ 2.28 µM) | 0.25 (≈ 0.142 µM) |  | Toxic | Non-Toxic | Activity (Staphylococcus aureus [16]): Active
CN[C@H](CC(C)C)C(=O)N[C@H]1C(=O)N[C@@H](CC(N)=O)C(=O)N[C@H]2C(=O)N[C@H]3C(=O)N[C@H](C(=O)N[C@H](C(=O)O)c4cc(O)c(CNCCO)c(O)c4-c4cc3ccc4O)[C@H](O)c3ccc(c(Cl)c3)Oc3cc2cc(c3O[C@@H]2O[C@H](CO)[C@@H](O)[C@H](O)[C@H]2O[C@H]2C[C@](C)(NCc3ccc(-c4ccc(C(F)(F)F)cc4)cc3)[C@H](O)[C@H](C)O2)Oc2ccc(cc2Cl)[C@H]1O |  |  | ≤ 0.06 | 1 (≈ 0.569 µM) | 2 (≈ 1.14 µM) | 1 (≈ 0.569 µM) | 0.12 (≈ 0.0683 µM) | 4 (≈ 2.28 µM) | 0.015 (≈ 0.00854 µM) |  |  |  | Activity (Staphylococcus aureus [17]): Active
CN[C@H](CC(C)C)C(=O)N[C@H]1C(=O)N[C@@H](CC(N)=O)C(=O)N[C@H]2C(=O)N[C@H]3C(=O)N[C@H](C(=O)N[C@H](C(=O)O)c4cc(O)cc(O)c4-c4cc3ccc4O)[C@H](O)c3ccc(c(Cl)c3)Oc3cc2cc(c3O[C@@H]2O[C@H](CO)[C@@H](O)[C@H](O)[C@H]2O[C@H]2C[C@](C)(NCc3ccc(-c4ccc(C(F)(F)F)cc4)cc3)[C@H](O)[C@H](C)O2)Oc2ccc(cc2Cl)[C@H]1O |  | 1.24 |  |  |  |  |  |  |  | 0.509 |  |  | AUC(0-inf) [5]: 67500 ng·h/mL; Drug uptake (Blood): > 1 µg/mL; MRT inf [9]: 6.83 h; AUC(0-t) [10]: 64200 ng·h/mL; half-life [11]: 362 min
CN[C@H](CC(C)C)C(=O)N[C@H]1C(=O)N[C@@H](CC(N)=O)C(=O)N[C@H]2C(=O)N[C@H]3C(=O)N[C@H](C(=O)N[C@H](C(=O)O)c4cc(O)c(CNCCO[C@@H]5O[C@H](CO)[C@H](O)[C@H](O)[C@H]5O)c(O)c4-c4cc3ccc4O)[C@H](O)c3ccc(c(Cl)c3)Oc3cc2cc(c3O[C@@H]2O[C@H](CO)[C@@H](O)[C@H](O)[C@H]2O[C@H]2C[C@](C)(NCc3ccc(-c4ccc(Cl)cc4)cc3)[C@H](O)[C@H](C)O2)Oc2ccc(cc2Cl)[C@H]1O |  |  | 0.12 (≈ 0.0637 µM) | 2 (≈ 1.06 µM) | 4 (≈ 2.12 µM) | 4 (≈ 2.12 µM) | 0.25 (≈ 0.133 µM) | 16 (≈ 8.49 µM) | 0.06 (≈ 0.0318 µM) |  | Non-Toxic | Non-Toxic | 
CN[C@H](CC(C)C)C(=O)N[C@H]1C(=O)N[C@@H](CC(N)=O)C(=O)N[C@H]2C(=O)N[C@H]3C(=O)N[C@H](C(=O)N[C@H](C(=O)O)c4cc(O)cc(O)c4-c4cc3ccc4O)[C@H](O)c3ccc(c(Cl)c3)Oc3cc2cc(c3O[C@@H]2O[C@H](CO)[C@@H](O)[C@H](O)[C@H]2O[C@H]2C[C@](C)(N)[C@H](O)[C@H](C)O2)Oc2ccc(cc2Cl)[C@H]1O [VANCOMYCIN] | inactive | 68.7 | 64 (≈ 44.2 µM) | > 128 | > 128 | > 128 | 8 (≈ 5.52 µM) | > 128 | 2 (≈ 1.38 µM) | 3.08 | Toxic | Toxic | survival at 7 mg/kg (Staphylococcus aureus [16]): 6.67%
CCCCCCCCCCN[C@@]1(C)C[C@H](O[C@H]2[C@H](Oc3c4cc5cc3Oc3ccc(cc3Cl)[C@@H](O)[C@@H](NC(=O)[C@@H](CC(C)C)NC)C(=O)N[C@@H](CC(N)=O)C(=O)N[C@H]5C(=O)N[C@H]3C(=O)N[C@H](C(=O)N[C@H](C(=O)O)c5cc(O)c(CN[C@H]6C(O)O[C@H](CO)[C@H](O)[C@@H]6O)c(O)c5-c5cc3ccc5O)[C@H](O)c3ccc(c(Cl)c3)O4)O[C@H](CO)[C@@H](O)[C@@H]2O)O[C@@H](C)[C@H]1O (some centres undefined) |  |  | 0.5 (≈ 0.281 µM) | 8 (≈ 4.49 µM) | 16 (≈ 8.99 µM) | 8 (≈ 4.49 µM) | 0.25 (≈ 0.14 µM) | 32 (≈ 18 µM) | 0.03 (≈ 0.0168 µM) |  |  |  | Ratio (Staphylococcus aureus [8]): 8 - 16
